High-throughput results as filed in PubChem BioAssay.
CHRM1 PAM: human M1 muscarinic receptor positive allosteric modulators, primary screen, CHO-K1 cells, Fluo-8 calcium fluorescence, 1536-well; Muscarinic acetylcholine receptor M1 (Homo sapiens), P11229; CHO-K1 hM1, ACh EC20; 0% = ACh EC20, 100% = maximal ACh; activation, % at 3 µM; 360,000 tested, 0.088% active; in the data active = activation above about 19%, passing the limit was not always enough
Target sequence (P11229 whole entry, looked up): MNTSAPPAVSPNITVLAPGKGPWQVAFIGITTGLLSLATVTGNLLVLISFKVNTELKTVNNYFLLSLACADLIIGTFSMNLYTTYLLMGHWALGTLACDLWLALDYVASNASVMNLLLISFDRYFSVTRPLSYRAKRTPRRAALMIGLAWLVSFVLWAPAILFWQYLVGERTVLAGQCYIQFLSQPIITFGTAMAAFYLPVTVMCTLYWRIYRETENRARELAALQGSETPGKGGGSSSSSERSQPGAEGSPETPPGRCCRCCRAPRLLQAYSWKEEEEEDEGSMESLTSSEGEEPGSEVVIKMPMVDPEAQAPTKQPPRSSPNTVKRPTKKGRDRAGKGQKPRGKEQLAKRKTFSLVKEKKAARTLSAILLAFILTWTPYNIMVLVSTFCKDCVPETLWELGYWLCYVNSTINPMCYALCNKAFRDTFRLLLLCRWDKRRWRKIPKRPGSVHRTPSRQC
TAAR1 agonist: human TAAR1 agonists, primary screen, Fluo-8 calcium fluorescence, CHO RD-HGA16 cells. 360,000 tested, 0.99% active. activation, % at 3 µM. vehicle wells 0%, saturating PEA agonist 100%. Trace amine-associated receptor 1 (Homo sapiens), Q96RJ0;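 active = activation above the mean activation of all test compounds in the run plus 3 SD, cut at about 38% in these data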
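System: CHO RD-HGA16 cells carrying human TAAR1 plus Gα16; Incubation: 17-24 h seeding, 75 min 37 °C dye, 30 min RT; Measured by: Fluo-8 fluorescence, 5 s baseline then 140 s kinetic read; Control set: DMSO and PEA EC100; Replication: single well for each compound.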
CHRM1 antagonist: human M1 muscarinic receptor antagonists, primary screen, CHO-K1 cells, Fluo-8 calcium fluorescence, 1536-well; Muscarinic acetylcholine receptor M1 (Homo sapiens), P11229; CHO-K1 hM1, ACh EC80 antagonist; inhibition, % at 3 µM; 360,000 tested, 1.3% active; AID 588852, 2011;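 active = percent inhibition above its own plate's cutoff, namely the mean of that plate's compound wells plus 3 SD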;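 note: peak over basal fluorescence ratio during 140 s after agonist addition; 0% = ACh EC80 plus DMSO and 100% = DMSO alone without agonist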
TAAR1 antagonist: human TAAR1 antagonists, primary screen, Fluo-8 calcium fluorescence, CHO RD-HGA16 cells; Trace amine-associated receptor 1 (Homo sapiens), Q96RJ0; antagonist; inhibition, % at 3 µM; 360,000 tested, 1.5% active; AID 624466, 2012;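 active = inhibition above a per-plate cutoff, the mean inhibition of test compounds on that plate plus 3 SD, cut at about 49% in these data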;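 note: 0% = DMSO plus EC80 beta-PEA response and 100% = DMSO alone without agonist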
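Test system – hTAAR1-expressing CHO RD-HGA16 cells, Gα16-coupled · Also added – β-PEA at EC80 concentration, post-compound challenge · Compound – 3 µM, single point · Incubation – dye loading 75 min at 37 °C, then 30 min room temperature · Measured by – Fluo-8 intracellular calcium dye fluorescence, real-time kinetic reads · Benchmarks – vehicle and agonist controls · Replicates – singlicate, one well per test compound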
M1 ag: human M1 muscarinic receptor agonists, primary screen, Fluo-8 calcium fluorescence, CHO-K1 cells, HTS | Muscarinic acetylcholine receptor M1 (Homo sapiens), P11229 | CHO-K1 hM1, agonist mode; 0% DMSO, 100% acetylcholine EC100 | activation, % at 3 µM | 360,000 tested, 0.33% active;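 active = activation above the run's mean compound activation plus 3 SD, cut at about 16% in these data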;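 note: peak over basal fluorescence ratio within a 140 s kinetic read after compound addition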
TAAR1 nonsel count: nonselective antagonists in TAAR1 counter-screen cells, counter-screen for hTAAR1 antagonist project, cell-based, fluorescence, calcium; shares compounds with TAAR1 antagonist; counterscreen cell line, antagonist mode; inhibition, % at 3 µM; 2,400 tested, 77% active; in the data active = inhibition above about 22%;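 note: CHO-Ga16 host cells stimulated with ATP at an EC80 level; 0% = agonist EC80 plus vehicle and 100% = vehicle without agonist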
TAAR1 antag conf: human TAAR1 antagonists, retest of hits, confirmation, cell-based, fluorescence. AID 651785, 2012. 2,400 tested, 40% active. TAAR1-expressing cells, fluorescence antagonist read-out. shares compounds with TAAR1 antagonist. inhibition, % at 3 µM; in the data active = inhibition above about 49%;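 note: CHO-Ga16 host cells challenged with agonist PEA near its EC80; 0% = agonist at EC80 plus vehicle and 100% = vehicle with no agonist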
Ga16 nonsel ag: calcium activation in Ga16-expressing cells, counter-screen for TAAR1 antagonist project, cell-based, fluorescence; shares compounds with TAAR1 antagonist; agonist counterscreen; activation, % at 3 µM; 2,400 tested, 18% active; AID 651953, 2012; in the data active = activation above about 12%;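 note: 0% = vehicle wells and 100% = saturating stimulus response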
TAAR1 ag count: TAAR1 activation by candidate antagonists – cell-based, fluorescence, counter-screen for TAAR1 antagonist project; shares compounds with TAAR1 antagonist; hTAAR1 cell line, agonist mode; activation, % at 3 µM; 2,400 tested, 2% active; AID 651955, 2012; in the data active = activation above about 37%;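 note: CHO cells stably expressing TAAR1 with calcium dye readout; 0% = DMSO vehicle and 100% = full agonist response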
Active calls of the source: *; . = not tested or not shown. This is a sample that favours compounds with a hit; in the whole collection about 3.4% have one here.

SMILES	CHRM1 PAM	TAAR1 agonist	CHRM1 antagonist	TAAR1 antagonist	M1 ag	TAAR1 nonsel count	TAAR1 antag conf	Ga16 nonsel ag	TAAR1 ag count
CCN(CC)C(=S)SCC(=O)c1ccccc1	3	16	7	11	-5	.	.	.	.
COC(=O)[C@H]1C[C@@H]1[C@H](NC(=O)[C@H]1C[C@@H]1[C@H](NC(=O)OCc1ccccc1)c1ccccc1)c1ccccc1	-13	11	17	59*	-5	30*	34	5	1
Cc1ccc2nc(NC(=O)CSCc3ccccc3)sc2c1	14	29	-26	50*	7	5	41	8	23
S=C1NC[C@H](Cc2ccccc2)N1CC1CCN(CCCC2CCCCC2)CC1	.	2	.	5	.	.	.	.	.
CCN(CC)CCN1C(=O)C(O)=C(C(=O)c2cc3ccccc3o2)C1c1cccnc1 (stereo unspecified)	0	11	-6	-17	-4	.	.	.	.
CC1Nc2ncnc(N3CCN(c4ccccc4)CC3)c2N(Cc2ccc(Br)cc2)C1=O (stereo unspecified)	-11	29	7	57*	-5	18	36	8	7
CCOC(=O)c1cnc2ccc(C)cc2c1Nc1ccc(N2CCOCC2)cc1	-10	10	-1	61*	-4	30*	58*	13*	19
COc1ccc2nc(C)cc(SCC(=O)NNC(=O)COc3ccc(C)cc3)c2c1	11	5	-14	-4	-6	.	.	.	.
CC(C)=N/N=C1/NC(=O)C(c2ccccc2)S1 (stereo unspecified)	1	34	-14	55*	1	7	0	7	8
Cc1ccc(NC(=O)Cn2cccc2)cc1C	2	8	-6	12	-7	.	.	.	.
Brc1ccc(-c2nc(N/N=C/c3cccnc3)c3ccccc3n2)cc1	-4	15	14	78*	-3	31*	49*	7	4
COc1ccccc1/C=N/NC(=O)c1ccccc1Cl	3	-1	-9	1	-7	.	.	.	.
CC(=O)NC(c1ccc(F)c(F)c1)c1nc(-c2ccccc2C)cs1 (stereo unspecified)	8	13	-8	-8	1	.	.	.	.
Cc1ccc(OCC(=O)NNc2c3ccccc3nc3ccccc23)cc1	-11	7	10	70*	-1	33*	49*	7	6
O=C(NCC(=O)N(Cc1ccccc1)C(C(=O)NCC1CCCO1)c1ccccc1)c1ccco1 (stereo unspecified)	-8	19	8	53*	-1	20	46	10	10
COC(=O)[C@H](C)[C@@H]1C[C@@]1(C)[C@@H](NC(=O)OCc1ccccc1)c1ccccc1	3	14	12	29	-6	.	.	.	.
Cn1cc([C@]2(O)C(=O)Nc3c(F)cccc32)c2ccccc21	.	5	.	5	.	.	.	.	.
CC/C(=C(/CC)c1ccc(O)cc1)c1ccc(O)cc1	.	0	.	57*	.	23*	37	4	12
COC(=O)[C@]12C[C@H](CC(=O)N3CCSCC3)C(=O)N(Cc3ccccc3)C1=C[C@H](C(C)(C)C)O[C@@H]2C	.	-2	.	-30	.	.	.	.	.
